Active and inactive are the calls of the source. The calls are words filed in the database; no cut-off is given here.
Tests used:
[1] = biological target: T1, Casein kinase II subunit alpha (Homo sapiens, UniProt P68400); test: Binding affinity to His-tagged recombinant human CK2alpha (6 to 335 residues) after 50 to 116.7 mins by surface plasmon resonance assay
Casein kinase II = Casein kinase II (Homo sapiens, UniProt P19784+P67870+P68400); test: Inhibition of CK2 in human DLD1 HA-myr-AKT1 cells assessed as suppression of AKTser129 phosphorylation after 3 to 24 hrs by Western blot analysis
Hepatocyte = test: Drug metabolism in rat hepatocytes assessed as oxidative demethylated metabolite formation; type: ADME, cell-based
Liver microsome [2] = test: Drug metabolism in rat liver microsomes in presence of ABT; type: ADME
Outline: (§1)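 Metabolite formation studied in rat and human liver microsome incubations with ABT present, to probe oxidative clearance.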

[3] = biological target: T1, Casein kinase II subunit alpha; test: Inhibition of full length N-terminal 6xHis-tagged recombinant human CK2alpha expressed in fall armyworm Sf21 cells using BODIPY-FL-RRRDDDSDDD-CONH2 as substrate after 90 mins by mobility shift assay
[4] = Antiproliferative activity against human […] cells after 72 hrs by alamar blue assay; type: functional; conditions: HCT-116, 72 h
[5] = Intrinsic clearance in rat hepatocyte assessed per 10^6 cells; type: ADME, cell-based; conditions: hepatocytes, read-out: CLH
[6] = biological target: Voltage-gated inwardly rectifying potassium channel KCNH2 (Homo sapiens, UniProt Q12809); test: Inhibition of human ERG expressed in CHO cells by patch clamp assay; type: cell-based
[7] = Fraction unbound in human plasma at 10 uM by equilibrium dialysis method; type: ADME, cell-free
[8] = Antiproliferative activity against human SW620 cells after 72 hrs by alamar blue assay; type: functional; conditions: SW-620, 72 h
[9] = Antiproliferative activity against human DLD1 cells after 72 hrs by alamar blue assay; type: functional; conditions: DLD-1, 72 h
Rattus norvegicus = test: AUC in rat at 10 mg/kg, po; type: ADME, organism-based; conditions: in vivo
[10] = Aqueous solubility of the compound in phosphate buffer at pH 7.4 incubated for 24 hrs by LC/MS/MS method; type: physicochemical
[11] = Inhibition of CK2 in mouse L-Wnt3a cells assessed as suppression of Wnt3a-mediated L S/L Super TOPFlash reporter gene transcription after 24 hrs; conditions: L Wnt-3A
[12] = Intrinsic clearance in human liver microsomes; type: ADME; conditions: read-out: CLH
Liver microsome [13] = test: Drug metabolism in human liver microsomes in presence of ABT; type: ADME; outline: as §1
Mus musculus [14] = test: In vivo inhibition of AKT phosphorylation in human SW620 cells xenografted in iv dosed Ncr nu/nu mouse after 48 hrs by Western blot analysis; type: functional, organism-based; conditions: SW-620
Outline: (§2)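 SW620 (APC mutant) xenograft mice dosed IV at 10 or 30 mg/kg; pAKT S129 and active β-catenin measured by Western blot of tumor lysates, one lane per vehicle- or compound-treated animal.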

[15] = biological target: Death-associated protein kinase 3 (Homo sapiens) (UniProt O43293); test: Inhibition of Dapk3 (unknown origin) at 0.1 uM by quantitative PCR
Outline: (§3)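 Single-concentration screen at 0.1 μM, run as part of a selectivity panel of 402 kinases.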

[16] = biological target: Homeodomain-interacting protein kinase 1 (Homo sapiens) (UniProt Q86Z02); test: Inhibition of Hipk1 (unknown origin) at 0.1 uM by quantitative PCR; outline: as §3
[17] = biological target: Homeodomain-interacting protein kinase 4 (Homo sapiens) (UniProt Q8NE63); test: Inhibition of Hipk4 (unknown origin) at 0.1 uM by quantitative PCR; outline: as §3
[18] = biological target: Dual specificity tyrosine-phosphorylation-regulated kinase 3 (Homo sapiens) (UniProt O43781); test: Inhibition of Dyrk3 (unknown origin) at 0.1 uM by quantitative PCR; outline: as §3
Mus musculus [19] = test: In vivo inhibition of active beta-catenin phosphorylation at Ser37 or Thr41 in human SW620 cells xenografted in iv dosed Ncr nu/nu mouse after 48 hrs by Western blot analysis; type: functional, organism-based; conditions: SW-620; outline: as §2
Mus musculus [20] = test: In vivo inhibition of Wnt-associated Tcf4-luciferase gene transcription in human DLD1 cells xenografted in Ncr nu/nu mouse at 10 mg/kg, iv measured at 8 hrs; type: functional; conditions: DLD-1, iv
Mus musculus [21] = test: In vivo inhibition of AKT phosphorylation at S129 in human DLD1 cells xenografted in Ncr nu/nu mouse at 10 mg/kg, iv measured up to 24 hrs; type: functional, organism-based; conditions: DLD-1
Outline: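 DLD-1 TOPflash xenograft mice given a single 10 mg/kg IV dose; tumor AKT Ser129 phosphorylation assessed out to 24 h.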

[22] = Antitumor activity against human HCT116 cells harboring beta-catenin mutation xenografted in Ncr nu/nu mouse at 30 mg/kg, ip administered as bolus dose for once in every week for 3 weeks; type: functional; conditions: HCT-116, ip, 504 h, read-out: TGI
Outline: (§4)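 Mouse xenografts (HCT-116 β-catenin mutant; SW620 APC mutant) dosed at 30 mg/kg weekly for 3 cycles; efficacy expressed as % tumor growth inhibition.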

[23] = biological target: Homeodomain-interacting protein kinase 2 (Homo sapiens) (UniProt Q9H2X6); conditions: 0.1 uM
[24] = biological target: Dual specificity tyrosine-phosphorylation-regulated kinase 1A (Homo sapiens) (UniProt Q13627); test: Inhibition of Dyrk1a (unknown origin) at 0.1 uM by quantitative PCR; outline: as §3
[25] = Antitumor activity against human SW620 cells harboring APC mutation xenografted in Ncr nu/nu mouse at 30 mg/kg, ip administered as bolus dose for once in every week for 3 weeks; type: functional; conditions: SW-620, ip, 504 h, read-out: TGI; outline: as §4
Plasma = test: Drug uptake in Ncr nu/nu mouse plasma xenografted with human DLD1 cells at 10 mg/kg, iv measured up to 24 hrs; type: ADME, organism-based, DLD-1; conditions: in vivo
Outline: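 Single 10 mg/kg IV dose in DLD-1 TOPflash xenograft mice; plasma drug concentration followed to 24 h.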

L-Wnt3a = test: Inhibition of CK2 in mouse L-Wnt3a cells assessed as depletion of active form of beta-catenin after 1 hr by Western blot method; type: cell-based
[26] = biological target: Dual specificity tyrosine-phosphorylation-regulated kinase 1B (Homo sapiens) (UniProt Q9Y463); test: Inhibition of Dyrk1b (unknown origin) 0.1 uM by quantitative PCR; outline: as §3
HCT-116 = test: Antitumor activity against human HCT116 cells harboring beta-catenin mutation xenografted in ip dosed Ncr nu/nu mouse administered as bolus dose for once in every week for 3 weeks; type: functional, organism-based
[27] = biological target: Dual specificity tyrosine-phosphorylation-regulated kinase 4 (Homo sapiens) (UniProt Q9NR20); test: Inhibition of Dyrk4 (unknown origin) at 0.1 uM by quantitative PCR; outline: as §3
Mus musculus [28] = test: Toxicity in Ncr nu/nu mouse xenografted with human SW620 cells harboring APC mutation assessed as reduction in body weight at 30 mg/kg, ip measured on day 25; type: organism-based, SW-620; parameters: scale not given: the % may be the effect or the level left; conditions: in vivo
Outline: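 SW620 (APC mutant) xenograft mice dosed weekly for 3 cycles; body weight change in treated animals recorded on day 25 as mean % change.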

Mus musculus [29] = test: Toxicity in ip dosed Ncr nu/nu mouse xenografted with human HCT-116 cells harboring beta-catenin mutation assessed as reversible body weight loss measured on day 25; type: organism-based; conditions: in vivo
Mus musculus [30] = test: Toxicity in ip dosed Ncr nu/nu mouse xenografted with human SW620 cells harboring APC mutation assessed as reversible body weight loss measured on day 25; type: organism-based, SW-620; conditions: in vivo
[31] = biological target: Bone morphogenetic protein receptor type-1B (Homo sapiens) (UniProt O00238); test: Inhibition of BMPR1b (unknown origin) at 0.1 uM by quantitative PCR
[32] = biological target: Homeodomain-interacting protein kinase 3 (Homo sapiens) (UniProt Q9H422); test: Inhibition of Hipk3 (unknown origin) at 0.1 uM by quantitative PCR; outline: as §3
[33] = biological target: Death-associated protein kinase 2 (Homo sapiens) (UniProt Q9UIK4); test: Inhibition of Dapk2 (unknown origin) at 0.1 uM by quantitative PCR; outline: as §3
SW-620 = test: Antitumor activity against human SW620 cells harboring APC mutation xenografted in ip dosed Ncr nu/nu mouse administered as bolus dose for once in every week for 3 weeks; type: functional, organism-based

Chain of Voltage-gated inwardly rectifying potassium channel KCNH2 (Q12809 whole entry): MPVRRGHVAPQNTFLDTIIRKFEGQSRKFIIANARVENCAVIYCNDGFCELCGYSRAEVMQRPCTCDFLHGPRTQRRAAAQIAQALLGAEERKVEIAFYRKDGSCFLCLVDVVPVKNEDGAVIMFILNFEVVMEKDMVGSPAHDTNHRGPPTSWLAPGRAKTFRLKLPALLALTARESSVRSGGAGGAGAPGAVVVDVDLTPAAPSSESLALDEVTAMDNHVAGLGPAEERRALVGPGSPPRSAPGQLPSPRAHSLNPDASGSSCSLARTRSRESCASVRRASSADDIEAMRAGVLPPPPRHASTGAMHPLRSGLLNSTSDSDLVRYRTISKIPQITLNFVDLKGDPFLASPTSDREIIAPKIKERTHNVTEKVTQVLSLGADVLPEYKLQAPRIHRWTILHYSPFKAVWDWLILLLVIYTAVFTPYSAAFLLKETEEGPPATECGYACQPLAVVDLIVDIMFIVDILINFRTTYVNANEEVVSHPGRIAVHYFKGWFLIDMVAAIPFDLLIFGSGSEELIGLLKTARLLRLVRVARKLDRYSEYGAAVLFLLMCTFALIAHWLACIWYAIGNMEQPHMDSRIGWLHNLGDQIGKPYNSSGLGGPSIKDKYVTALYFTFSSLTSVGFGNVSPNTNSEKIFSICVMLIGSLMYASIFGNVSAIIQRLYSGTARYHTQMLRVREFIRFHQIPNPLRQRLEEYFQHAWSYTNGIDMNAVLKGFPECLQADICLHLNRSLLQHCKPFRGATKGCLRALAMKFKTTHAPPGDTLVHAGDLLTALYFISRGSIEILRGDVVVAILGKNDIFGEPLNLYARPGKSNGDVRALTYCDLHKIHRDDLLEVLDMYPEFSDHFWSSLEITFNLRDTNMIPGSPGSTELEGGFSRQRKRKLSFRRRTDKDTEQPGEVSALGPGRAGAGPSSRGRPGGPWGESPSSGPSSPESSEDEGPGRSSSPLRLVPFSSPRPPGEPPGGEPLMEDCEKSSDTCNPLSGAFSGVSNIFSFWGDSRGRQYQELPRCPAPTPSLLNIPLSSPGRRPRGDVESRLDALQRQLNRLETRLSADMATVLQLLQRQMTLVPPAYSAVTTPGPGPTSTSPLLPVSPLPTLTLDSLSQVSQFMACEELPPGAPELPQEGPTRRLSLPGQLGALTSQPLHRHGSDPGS
T1 sequence (P68400 whole entry, the tested form may be a part): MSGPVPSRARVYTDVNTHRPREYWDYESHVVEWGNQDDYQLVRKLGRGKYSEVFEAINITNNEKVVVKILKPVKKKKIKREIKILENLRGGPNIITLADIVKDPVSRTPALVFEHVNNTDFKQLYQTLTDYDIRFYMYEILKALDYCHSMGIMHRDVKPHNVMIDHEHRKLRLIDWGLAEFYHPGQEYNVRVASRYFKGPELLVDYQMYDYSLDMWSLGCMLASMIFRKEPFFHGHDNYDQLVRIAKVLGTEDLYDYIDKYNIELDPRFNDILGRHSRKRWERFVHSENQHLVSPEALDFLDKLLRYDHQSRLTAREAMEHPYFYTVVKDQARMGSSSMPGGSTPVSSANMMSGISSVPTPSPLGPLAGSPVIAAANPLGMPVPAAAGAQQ
Chain of Dual specificity tyrosine-phosphorylation-regulated kinase 3 (Homo sapiens) (O43781 whole entry): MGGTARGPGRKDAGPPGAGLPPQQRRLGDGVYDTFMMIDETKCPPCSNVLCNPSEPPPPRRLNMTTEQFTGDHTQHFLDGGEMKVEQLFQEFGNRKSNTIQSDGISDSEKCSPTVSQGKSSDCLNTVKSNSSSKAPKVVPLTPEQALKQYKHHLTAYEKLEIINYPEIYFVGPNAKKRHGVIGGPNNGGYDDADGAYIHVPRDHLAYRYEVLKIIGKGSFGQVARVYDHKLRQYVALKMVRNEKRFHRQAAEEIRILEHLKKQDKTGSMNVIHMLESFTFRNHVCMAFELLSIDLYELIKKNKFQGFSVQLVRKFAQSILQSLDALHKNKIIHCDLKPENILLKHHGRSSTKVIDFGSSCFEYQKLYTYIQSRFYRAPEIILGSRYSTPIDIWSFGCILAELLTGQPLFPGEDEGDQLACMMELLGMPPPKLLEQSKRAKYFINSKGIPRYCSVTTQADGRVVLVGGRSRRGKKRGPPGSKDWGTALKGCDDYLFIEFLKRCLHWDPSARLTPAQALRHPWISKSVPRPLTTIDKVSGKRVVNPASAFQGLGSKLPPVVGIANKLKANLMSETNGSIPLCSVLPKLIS
Chain of Death-associated protein kinase 3 (Homo sapiens) (O43293 whole entry, looked up): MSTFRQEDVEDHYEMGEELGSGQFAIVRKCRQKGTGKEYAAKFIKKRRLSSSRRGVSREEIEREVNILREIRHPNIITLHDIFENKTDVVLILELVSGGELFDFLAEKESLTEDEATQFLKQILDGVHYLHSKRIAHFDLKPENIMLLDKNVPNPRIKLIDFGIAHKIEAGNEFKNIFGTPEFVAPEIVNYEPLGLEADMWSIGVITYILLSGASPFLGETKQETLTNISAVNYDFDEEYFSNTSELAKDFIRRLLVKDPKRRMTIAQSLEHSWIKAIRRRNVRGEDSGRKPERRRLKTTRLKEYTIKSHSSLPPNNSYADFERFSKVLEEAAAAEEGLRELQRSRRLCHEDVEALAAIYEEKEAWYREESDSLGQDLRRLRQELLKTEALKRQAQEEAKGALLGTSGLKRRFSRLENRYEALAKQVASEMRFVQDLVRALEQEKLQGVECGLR
Chain of Casein kinase II (P67870 whole entry): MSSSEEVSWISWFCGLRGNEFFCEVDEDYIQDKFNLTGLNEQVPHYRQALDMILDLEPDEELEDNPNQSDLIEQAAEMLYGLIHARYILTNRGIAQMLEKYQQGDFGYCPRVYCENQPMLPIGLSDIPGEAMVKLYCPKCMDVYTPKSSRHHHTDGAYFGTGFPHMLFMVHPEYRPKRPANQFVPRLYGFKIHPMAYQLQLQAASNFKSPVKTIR
Chain of Casein kinase II (P68400 whole entry): as the sequence (P68400 whole entry, the tested form may be a part) above
Chain of Casein kinase II (P19784 whole entry): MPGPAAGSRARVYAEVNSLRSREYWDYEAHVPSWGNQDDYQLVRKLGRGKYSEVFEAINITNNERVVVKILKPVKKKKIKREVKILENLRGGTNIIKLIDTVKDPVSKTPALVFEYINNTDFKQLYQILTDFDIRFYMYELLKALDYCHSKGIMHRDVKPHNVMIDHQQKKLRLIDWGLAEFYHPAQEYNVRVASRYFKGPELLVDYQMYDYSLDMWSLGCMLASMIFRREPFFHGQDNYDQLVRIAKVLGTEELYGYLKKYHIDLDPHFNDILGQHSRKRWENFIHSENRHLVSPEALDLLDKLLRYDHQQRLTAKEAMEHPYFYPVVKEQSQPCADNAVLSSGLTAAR
Chain of Homeodomain-interacting protein kinase 1 (Homo sapiens) (Q86Z02 whole entry, looked up): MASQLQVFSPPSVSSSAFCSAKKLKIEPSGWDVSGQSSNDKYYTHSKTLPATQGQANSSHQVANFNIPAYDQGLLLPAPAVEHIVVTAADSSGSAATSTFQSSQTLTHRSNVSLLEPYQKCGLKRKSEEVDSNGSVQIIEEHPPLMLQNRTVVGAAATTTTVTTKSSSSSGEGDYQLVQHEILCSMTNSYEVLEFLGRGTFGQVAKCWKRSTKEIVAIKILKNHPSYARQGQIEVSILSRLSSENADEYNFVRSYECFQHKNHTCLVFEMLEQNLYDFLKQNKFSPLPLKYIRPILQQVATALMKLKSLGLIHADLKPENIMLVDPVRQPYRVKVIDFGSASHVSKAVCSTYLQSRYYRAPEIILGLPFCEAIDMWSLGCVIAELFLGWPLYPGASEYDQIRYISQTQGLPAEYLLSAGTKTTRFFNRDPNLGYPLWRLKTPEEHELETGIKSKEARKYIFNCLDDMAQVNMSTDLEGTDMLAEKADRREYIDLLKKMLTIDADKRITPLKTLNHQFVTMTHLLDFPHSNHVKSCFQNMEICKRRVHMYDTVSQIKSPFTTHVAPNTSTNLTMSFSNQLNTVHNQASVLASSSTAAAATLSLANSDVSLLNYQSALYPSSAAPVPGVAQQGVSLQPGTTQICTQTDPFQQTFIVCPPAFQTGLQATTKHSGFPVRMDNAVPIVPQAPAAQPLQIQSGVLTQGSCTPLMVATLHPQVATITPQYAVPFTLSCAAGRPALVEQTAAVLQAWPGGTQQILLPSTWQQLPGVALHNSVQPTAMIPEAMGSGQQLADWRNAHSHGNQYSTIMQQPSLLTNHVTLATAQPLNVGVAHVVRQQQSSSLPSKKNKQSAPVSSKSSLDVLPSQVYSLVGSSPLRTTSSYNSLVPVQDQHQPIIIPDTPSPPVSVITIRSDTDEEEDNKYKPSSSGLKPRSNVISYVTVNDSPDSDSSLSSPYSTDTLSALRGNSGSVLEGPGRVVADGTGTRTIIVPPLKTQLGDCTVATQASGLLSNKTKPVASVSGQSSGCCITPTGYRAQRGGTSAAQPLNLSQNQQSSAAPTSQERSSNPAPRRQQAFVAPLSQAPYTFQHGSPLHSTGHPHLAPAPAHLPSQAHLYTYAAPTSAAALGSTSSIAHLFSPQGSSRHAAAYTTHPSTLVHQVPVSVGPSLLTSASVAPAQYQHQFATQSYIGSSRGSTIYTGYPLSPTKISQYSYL
Chain of Bone morphogenetic protein receptor type-1B (Homo sapiens) (O00238 whole entry): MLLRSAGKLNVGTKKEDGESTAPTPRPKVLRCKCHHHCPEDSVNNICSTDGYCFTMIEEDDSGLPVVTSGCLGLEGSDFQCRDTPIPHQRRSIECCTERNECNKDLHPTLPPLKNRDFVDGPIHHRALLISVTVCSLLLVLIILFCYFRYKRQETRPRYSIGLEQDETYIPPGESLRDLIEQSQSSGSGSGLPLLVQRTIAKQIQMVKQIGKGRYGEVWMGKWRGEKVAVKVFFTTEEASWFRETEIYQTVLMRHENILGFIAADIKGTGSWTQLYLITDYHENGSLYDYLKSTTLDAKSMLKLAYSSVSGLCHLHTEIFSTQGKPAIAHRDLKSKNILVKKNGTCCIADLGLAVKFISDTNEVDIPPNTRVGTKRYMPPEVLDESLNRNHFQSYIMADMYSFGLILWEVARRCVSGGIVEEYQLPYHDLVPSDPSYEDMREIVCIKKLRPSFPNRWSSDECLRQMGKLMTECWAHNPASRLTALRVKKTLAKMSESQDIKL

For CC(=O)Nc1cc(Nc2cc(NC3CC3)n3ncc(C#N)c3n2)ccc1N(C)CCN(C)C, the Kd [1] was 0.0482 nM, the IC50 (Casein kinase II) was 1 nM and the Drug metabolism (Hepatocyte) was “metabolite_detected”. For the same molecule, the Drug metabolism (Liver microsome [2]) was “metabolite_notdetected”, the IC50 [3] was under 3 nM and the GI50 [4] was 30 nM. It also gave a hepatocyte CLint [5] of 32 µL/min/1e6 cells, an IC50 [6] of 4000 nM and a fraction unbound at 10 µM [7] of 0.26. It also gave a GI50 [8] of 30 nM, a GI50 [9] of 80 nM and an AUC (Rattus norvegicus) of 0.36 µM·h. For the same molecule, the solubility at 24 h [10] was over 1000 µM, the IC50 [11] was 75 nM and the microsomal CLint [12] was 9 µL/min/mg. The Drug metabolism (Liver microsome [13]) was “metabolite_notdetected”.

For CC(=O)Nc1cc(Nc2cc(NC3CC3)n3ncc(C#N)c3n2)ccc1N(C)CCN, the inhibition (Mus musculus [14]) was “Dose-dependent effect”, the inhibition [15] was over 50% and the inhibition [16] was over 50%. The inhibition [17] was over 50%, the inhibition [18] was over 50% and the inhibition (Mus musculus [19]) was “Dose-dependent effect”. For the same molecule, the inhibition in vivo at 10 mg/kg (Mus musculus [20]) was 40%, the inhibition (Mus musculus [21]) was “Active” and the inhibition in vivo at 30 mg/kg [22] was 94%. It also gave an inhibition [23] of over 50%, an inhibition [24] of over 50% and an inhibition in vivo at 30 mg/kg [25] of 74%. For the same molecule, the Drug uptake (Plasma) was “Not Active”, the GI50 [4] was 10 nM and the inhibition (L-Wnt3a) was “Dose-dependent effect”. For the same molecule, the hepatocyte CLint [5] was 8 µL/min/1e6 cells, the inhibition [26] was over 50% and the IC50 [6] was over 100000 nM. For the same molecule, the TGI (HCT-116) was “Dose-dependent effect”, the inhibition [27] was over 50% and the Activity (Mus musculus [28]) was 6.8%. For the same molecule, the fraction unbound at 10 µM [7] was 0.39, the GI50 [8] was 5 nM and the Activity (Mus musculus [29]) was “Dose-dependent effect”. For the same molecule, the Activity (Mus musculus [30]) was “Dose-dependent effect”, the GI50 [9] was 50 nM and the inhibition [31] was 74%. The inhibition [32] was over 50%, the inhibition [33] was over 50% and the solubility at 24 h [10] was over 1000 µM. For the same molecule, the IC50 [11] was 43 nM, the microsomal CLint [12] was 7 µL/min/mg and the TGI (SW-620) was “Dose-dependent effect”.
